Laboratory results: ChEMBL document CHEMBL1152990, “The mechanism of action of beta-D-2'-deoxy-2'-fluoro-2'-C-methylcytidine involves a second metabolic pathway leading to beta-D-2'-deoxy-2'-fluoro-2'-C-methyluridine 5'-triphosphate, a potent inhibitor of the hepatitis C virus RNA-dependent RNA polymerase” (Antimicrob Agents Chemother, 2008)

What was measured:
[1] = Drug metabolism in HCV subgenomic replicon RNA-containing human HuH7 cells assessed as PSI-6130 nucleotide diphosphate level per 10 '6 cells at 5 uM after 48 hrs by HPLC analysis in presence of 50 uM DCTD inhibitor zedularine; type: ADME, cell-based; settings: huh-7, 48 h
In short: (§1)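 Clone A Huh-7 replicon cells were grown overnight in DMEM with 10% FBS. They were then exposed to 5 μM [3H]PSI-6130 with 0, 50 or 100 μM zebularine for 48 h at 37°C. Cells were washed, trypsinized, counted and extracted in cold 60% methanol. Nucleotides were separated by SAX HPLC (0–100% buffer B over 90 min) with radiometric flow detection.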

[2] = Cytotoxicity against HCV subgenomic replicon RNA-containing human HuH7 cells at > 400 uM; type: cell-based; settings: huh-7
[3] = Drug metabolism in HCV subgenomic replicon RNA-containing human HuH7 cells assessed as RO2433 nucleotide diphosphate level per 10 '6 cells at 5 uM after 48 hrs by HPLC analysis in absence of DCTD inhibitor zedularine; type: ADME, cell-based; settings: huh-7, 48 h; in short: as §1
[4] = Drug metabolism in HCV subgenomic replicon RNA-containing human HuH7 cells assessed as RO2433 nucleotide diphosphate level at 5 uM after 48 hrs by HPLC analysis in presence of 100 uM DCTD inhibitor zedularine; type: ADME, cell-based; settings: huh-7, 48 h; in short: as §1
[5] = Drug metabolism in HCV subgenomic replicon RNA-containing human HuH7 cells assessed as PSI-6130 nucleotide monophosphate level per 10 '6 cells at 5 uM after 48 hrs by HPLC analysis in presence of 100 uM DCTD inhibitor zedularine; type: ADME, cell-based; settings: huh-7, 48 h; in short: as §1
Hepatitis C virus [6] = test: Antiviral activity against wild type HCV infected in human HuH7 cells assessed as inhibition of viral RNA replication after 4 days by replicon assay; type: functional, Hepacivirus hominis; settings: Huh-7, 96 h
In short: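 Wild-type HCV subgenomic replicon Huh-7 cells (clone A) were plated at 1,500 cells/well in G418-free medium with threefold serial compound dilutions and incubated for 4 days at 37°C, 5% CO2. Replicon RNA was extracted and measured by single-step multiplex RT-PCR. Activity was calculated as the CT shift from the no-drug control, with EC90 derived.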

[7] = Drug metabolism in HCV subgenomic replicon RNA-containing human HuH7 cells assessed as RO2433 nucleotide monophosphate level per 10 '6 cells at 5 uM after 48 hrs by HPLC analysis in presence of 50 uM DCTD inhibitor zedularine; type: ADME, cell-based; settings: huh-7, 48 h; in short: as §1
[8] = Drug metabolism in HCV subgenomic replicon RNA-containing human HuH7 cells assessed as PSI-6130 nucleotide triphosphate level per 10 '6 cells at 5 uM after 48 hrs by HPLC analysis in absence of DCTD inhibitor zedularine; type: ADME, cell-based; settings: huh-7, 48 h; in short: as §1
[9] = Drug metabolism in HCV subgenomic replicon RNA-containing human HuH7 cells assessed as RO2433 nucleotide monophosphate level per 10 '6 cells at 5 uM after 48 hrs by HPLC analysis in presence of 100 uM DCTD inhibitor zedularine; type: ADME, cell-based; settings: huh-7, 48 h; in short: as §1
[10] = Drug metabolism in HCV subgenomic replicon RNA-containing human HuH7 cells assessed as RO2433 nucleotide monophosphate level per 10 '6 cells at 5 uM after 48 hrs by HPLC analysis in absence of DCTD inhibitor zedularine; type: ADME, cell-based; settings: huh-7, 48 h; in short: as §1
[11] = Drug metabolism in HCV subgenomic replicon RNA-containing human HuH7 cells assessed as PSI-6130 nucleotide diphosphate level per 10 '6 cells at 5 uM after 48 hrs by HPLC analysis in absence of DCTD inhibitor zedularine; type: ADME, cell-based; settings: huh-7, 48 h; in short: as §1
[12] = Drug metabolism in HCV subgenomic replicon RNA-containing human HuH7 cells assessed as PSI-6130 nucleotide monophosphate level per 10 '6 cells at 5 uM after 48 hrs by HPLC analysis in absence of DCTD inhibitor zedularine; type: ADME, cell-based; settings: huh-7, 48 h; in short: as §1
[13] = Drug metabolism in HCV subgenomic replicon RNA-containing human HuH7 cells assessed as RO2433 nucleotide triphosphate level per 10 '6 cells at 5 uM after 48 hrs by HPLC analysis in presence of 100 uM DCTD inhibitor zedularine; type: ADME, cell-based; settings: huh-7, 48 h; in short: as §1
[14] = Drug metabolism in HCV subgenomic replicon RNA-containing human HuH7 cells assessed as RO2433 nucleotide diphosphate level per 10 '6 cells at 5 uM after 48 hrs by HPLC analysis in presence of 50 uM DCTD inhibitor zedularine; type: ADME, cell-based; settings: huh-7, 48 h; in short: as §1
[15] = Drug metabolism in HCV subgenomic replicon RNA-containing human HuH7 cells assessed as PSI-6130 nucleotide triphosphate level per 10 '6 cells at 5 uM after 48 hrs by HPLC analysis in presence of 50 uM DCTD inhibitor zedularine; type: ADME, cell-based; settings: huh-7, 48 h; in short: as §1
[16] = Drug metabolism in HCV subgenomic replicon RNA-containing human HuH7 cells assessed as PSI-6130 nucleotide monophosphate level per 10 '6 cells at 5 uM after 48 hrs by HPLC analysis in presence of 50 uM DCTD inhibitor zedularine; type: ADME, cell-based; settings: huh-7, 48 h; in short: as §1
[17] = Drug metabolism in HCV subgenomic replicon RNA-containing human HuH7 cells assessed as PSI-6130 nucleotide diphosphate level per 10 '6 cells at 5 uM after 48 hrs by HPLC analysis in presence of 100 uM DCTD inhibitor zedularine; type: ADME, cell-based; settings: huh-7, 48 h; in short: as §1
[18] = Drug metabolism in HCV subgenomic replicon RNA-containing human HuH7 cells assessed as RO2433 nucleotide triphosphate level per 10 '6 cells at 5 uM after 48 hrs by HPLC analysis in absence of DCTD inhibitor zedularine; type: ADME, cell-based; settings: huh-7, 48 h; in short: as §1
[19] = Drug metabolism in HCV subgenomic replicon RNA-containing human HuH7 cells assessed as PSI-6130 nucleotide triphosphate level per 10 '6 cells at 5 uM after 48 hrs by HPLC analysis in presence of 100 uM DCTD inhibitor zedularine; type: ADME, cell-based; settings: huh-7, 48 h; in short: as §1
[20] = Drug metabolism in HCV subgenomic replicon RNA-containing human HuH7 cells assessed as RO2433 nucleotide triphosphate level per 10 '6 cells at 5 uM after 48 hrs by HPLC analysis in presence of 50 uM DCTD inhibitor zedularine; type: ADME, cell-based; settings: huh-7, 48 h; in short: as §1
Hepatocyte [21] = test: Metabolic stability in human hepatocytes assessed as RO2433 triphosphate half life at 2 uM
[22] = target: RNA-directed RNA polymerase (Hepacivirus hominis, UniProt O39930, S282T); test: Inhibition of HCV NS5B polymerase S282T mutant assessed as incorporation of [alpha32P]UTP into newly synthesized RNA by liquid scintillation counting
In short: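 S282T NS5B (C-terminal Δ21, E. coli-expressed) de novo RNA synthesis on an unprimed minus-IRES template at 27°C in 50 mM HEPES pH 7.5 with 5 mM MgCl2 and 2 mM DTT. CTP, ATP and GTP were fixed at 10, 100 and 100 μM, and 32P-UTP and inhibitor were varied. Timed aliquots were quenched with EDTA/NaCl/citrate stop solution. Steady-state competitive inhibition gave the Ki.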

[23] = Inhibition of wild type HCV NS5B polymerase assessed as incorporation of [alpha32P]UTP into newly synthesized RNA by liquid scintillation counting; design: species or system Hepacivirus hominis
In short: (§2)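 De novo RNA synthesis by NS5B lacking 21 C-terminal residues, in 50 mM HEPES pH 7.5 with 5 mM MgCl2 and 2 mM DTT at 27°C. Template was unprimed minus-IRES RNA, 2.8 μg each of enzyme and template. CTP 10 μM, ATP and GTP 100 μM; 32P-UTP and inhibitor were varied. Aliquots were quenched with EDTA/NaCl/citrate.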

[24] = Activity of wild type HCV NS5B polymerase; design: species or system Hepacivirus hominis; in short: as §2
Hepatitis C virus [25] = test: Antiviral activity against wild type HCV infected in human HuH7 cells assessed as inhibition of viral RNA replication after 4 days by replicon assay in absence of DCTD inhibitor zedularine; type: functional, Hepacivirus hominis; settings: Huh-7, 96 h
In short: (§3)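 Clone A Huh-7 replicon cells at 1,500 cells/well, without G418. Threefold serial compound dilutions were given with or without 100 μM zebularine, for 4 days at 37°C in 5% CO2. Replicon RNA was quantified by single-step multiplex RT-PCR, and activity was taken as ΔCT relative to the no-drug control.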

Hepatitis C virus [26] = test: Ratio of EC90 for wild type HCV in viral replicon RNA-containing human HuH7 cells in absence of zedularine to EC90 wild type HCV in viral replicon RNA-containing human HuH7 cells in presence of zedularine; type: functional, Hepacivirus hominis, Huh-7; in short: as §3
Hepatitis C virus [27] = test: Antiviral activity against HCV harboring NS5B polymerase S282T mutation infected in human HuH7 cells assessed as inhibition of viral RNA replication after 4 days by replicon assay in presence of 100 uM DCTD inhibitor zedularine; type: functional, Hepacivirus hominis; settings: Huh-7, 96 h
In short: (§4)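 Huh-7 clone A subgenomic replicon cells carrying NS5B S282T (selected by serial passage with 2′-C-methyladenosine) were seeded at 1,500 cells/well without G418. Threefold compound dilutions were added alone or with 100 μM zebularine, followed by 4 days at 37°C, 5% CO2. Replicon RNA was quantified by single-step multiplex RT-PCR, and activity was taken as ΔCT versus the no-drug control to give EC90.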

Hepatitis C virus [28] = test: Antiviral activity against wild type HCV infected in human HuH7 cells assessed as inhibition of viral RNA replication after 4 days by replicon assay in presence of 100 uM DCTD inhibitor zedularine; type: functional, Hepacivirus hominis; settings: Huh-7, 96 h; in short: as §3
Hepatitis C virus [29] = test: Antiviral activity against HCV harboring NS5B polymerase S282T mutation infected in human HuH7 cells assessed as inhibition of viral RNA replication after 4 days by replicon assay in absence of DCTD inhibitor zedularine; type: functional, Hepacivirus hominis; settings: Huh-7, 96 h; in short: as §4
Hepatocyte [30] = test: Metabolic stability in human hepatocytes assessed as PSI-6130 triphosphate half life at 2 uM
Hepatocyte [31] = test: Metabolic stability in human hepatocytes assessed as RO2433 triphosphate half life at 2 uM; type: ADME, cell-based, Liver

Chain of RNA-directed RNA polymerase (O39930 entry or part of it S282T): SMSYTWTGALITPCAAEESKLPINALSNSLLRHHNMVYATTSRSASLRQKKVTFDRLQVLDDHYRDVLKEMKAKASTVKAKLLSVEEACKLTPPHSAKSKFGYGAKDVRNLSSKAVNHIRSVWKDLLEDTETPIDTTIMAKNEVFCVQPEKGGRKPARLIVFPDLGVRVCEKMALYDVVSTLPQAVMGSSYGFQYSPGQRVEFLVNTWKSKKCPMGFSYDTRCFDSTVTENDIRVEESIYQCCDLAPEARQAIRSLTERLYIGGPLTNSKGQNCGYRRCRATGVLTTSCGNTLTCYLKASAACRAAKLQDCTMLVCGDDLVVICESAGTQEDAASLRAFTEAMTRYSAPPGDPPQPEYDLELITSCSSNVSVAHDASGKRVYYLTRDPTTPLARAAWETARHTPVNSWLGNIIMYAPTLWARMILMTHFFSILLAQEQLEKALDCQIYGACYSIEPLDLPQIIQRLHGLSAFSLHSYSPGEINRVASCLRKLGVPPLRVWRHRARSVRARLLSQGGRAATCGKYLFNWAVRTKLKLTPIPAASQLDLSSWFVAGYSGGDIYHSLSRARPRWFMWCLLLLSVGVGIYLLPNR

O=c1ncccn1[C@@H]1O[C@H](CO)[C@@H](O)[C@H]1O [ZEBULARINE]
Activity [1]: 5.48 pmol | Activity [2]: 50% | Activity [3]: 4.79 pmol | Activity [4]: 0.88 pmol | Activity [5]: 1.26 pmol | EC90 (Hepatitis C virus [6]): > 400 µM | Activity [7]: 0.27 pmol | Activity [8]: 11.53 pmol | Activity [9]: 0.22 pmol | Activity [10]: 0.79 pmol | Activity [11]: 3.3 pmol | Activity [12]: 0.65 pmol | Activity [13]: 3.53 pmol | Activity [14]: 1.33 pmol | Activity [15]: 28.62 pmol | Activity [16]: 1.04 pmol | Activity [17]: 6.61 pmol | Activity [18]: 11.51 pmol | Activity [19]: 31.74 pmol | Activity [20]: 5.62 pmol

C[C@@]1(F)[C@H](O)[C@@H](COP(=O)(O)OP(=O)(O)OP(=O)(O)O)O[C@H]1n1ccc(=O)[nH]c1=O [GS-461203]
t1/2 (Hepatocyte [21]): 38 h | Ki [22]: 22 µM | Ki [23]: 0.42 µM | Km [24]: 0.068 µM

C[C@@]1(F)[C@H](O)[C@@H](CO)O[C@H]1n1ccc(N)nc1=O
EC90 (Hepatitis C virus [25]): 4.9 µM | Ratio (Hepatitis C virus [26]): 2.3 | EC90 (Hepatitis C virus [27]): 8.9 µM | EC90 (Hepatitis C virus [28]): 2.1 µM | EC90 (Hepatitis C virus [29]): 23.8 µM | t1/2 (Hepatocyte [30]): 4.7 h

C[C@@]1(F)[C@H](O)[C@@H](CO)O[C@H]1n1ccc(=O)[nH]c1=O
EC90 (Hepatitis C virus [25]): > 100 µM | Activity (Hepatocyte [31]): Not Active

C[C@@]1(F)[C@H](O)[C@@H](COP(=O)(O)OP(=O)(O)OP(=O)(O)O)O[C@H]1n1ccc(N)nc1=O [PSI-6130-TP]
Ki [22]: 0.31 µM | Ki [23]: 0.059 µM

COC(=O)[C@H](C)NP(=O)(OC[C@H]1O[C@@H](n2ccc(=O)[nH]c2=O)[C@](C)(F)[C@@H]1O)Oc1ccccc1 (stereo partly specified)
EC90 (Hepatitis C virus [25]): 1.6 µM | EC90 (Hepatitis C virus [29]): 34.7 µM
